Activity calls are given as the source filed them. The calls are words filed in the database; no cut-off is given here.
Tests used:
Mus musculus [1] = organism: Mus musculus; assay: animal or person; conditions: Albino, po, read-out: INH
Mus musculus [2] = assay: Toxicity in carrageenan treated Albino mouse liver assessed as acute hepatitis at 100 mg/kg, po administered 1 hr before carrageenan challenge measured after 4 hrs by hematoxilen eosine staining; assay type: organism-based; parameters: dose 100 mg/kg, route oral; conditions: in vivo
Outline: (§1)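 Mice given oral doses suspended in 0.5% CMC (vehicle controls) for the carrageenan paw edema experiment. Animals sacrificed 4 h after the paw edema experiments. Liver, stomach and kidneys removed and fixed in 10% formalin, then sections scored microscopically for kidney edema and mononuclear cell infiltration, gastritis/ulceration, and liver fatty change, acute hepatitis/spotty necrosis and cholestasis.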

Mus musculus [3] = assay: Toxicity in carrageenan treated Albino mouse liver assessed as cholestasis at 100 mg/kg, po administered 1 hr before carrageenan challenge measured after 4 hrs by hematoxilen eosine staining; assay type: organism-based; parameters: dose 100 mg/kg, route oral; conditions: in vivo
Outline: as §1

Mus musculus [4] = assay: Antiinflammatory activity in Albino mouse assessed as inhibition of carrageenan-induced foot paw edema at 100 mg/kg, po administered 1 hr before carrageenan challenge measured after 2 hrs; assay type: functional
Outline: (§2)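 Fasted mice (water free) dosed orally with suspensions in 0.5% CMC; controls received vehicle only. Right hind paw thickness measured with a dial gauge 1 h after dosing, then carrageenan-induced edema re-measured 2 h later. Effect expressed as percent inhibition of edema versus control; mean of n = 6.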

Mus musculus [5] = assay: Antiinflammatory activity against carrageenan-induced inflammation in Albino mouse air ppouch model assessed as number of polymorphonuclear leukocytes infiltration at 100 mg/kg, po administered 1 hr before carrageenan challenge measured after 4 hrs by air pouch test; assay type: functional
Outline: (§3)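 Mice housed in groups of six, food withdrawn the day before with water free. Dosing by oral gavage in 0.5% CMC, with vehicle-only controls. Air pouch made by sc injection of 1 ml air over 3 days. On day 3, 1 ml of 10 mg/ml carrageenan (heat-sterilized, held at 37 °C) injected into the pouch, 1 h after dosing. Killed 4 h later; pouch lavaged with 3 ml PBS-heparin, spun 2000 rpm 15 min 4 °C, PMNL counted by Coulter Counter; n = 6.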

Mus musculus [6] = assay: Toxicity in carrageenan treated Albino mouse kidney assessed as edema at 100 mg/kg, po administered 1 hr before carrageenan challenge measured after 4 hrs by hematoxilen eosine staining; assay type: organism-based; parameters: dose 100 mg/kg, route oral; conditions: in vivo
Outline: as §1

Mus musculus [7] = assay: Toxicity in carrageenan treated Albino mouse stomach assessed as gastric ulcer at 100 mg/kg, po administered 1 hr before carrageenan challenge measured after 4 hrs by hematoxilen eosine staining; assay type: organism-based; parameters: dose 100 mg/kg, route oral; conditions: in vivo
Outline: as §1

Mus musculus [8] = assay: Toxicity in carrageenan treated Albino mouse liver assessed as fatty change at 100 mg/kg, po administered 1 hr before carrageenan challenge measured after 4 hrs by hematoxilen eosine staining; assay type: organism-based; parameters: dose 100 mg/kg, route oral; conditions: in vivo
Outline: as §1

Mus musculus [9] = assay: Toxicity in carrageenan treated Albino mouse kidney assessed as […] mononuclear lymphocytes at 100 mg/kg, po administered 1 hr before carrageenan challenge measured after 4 hrs by hematoxilen eosine staining; assay type: organism-based; parameters: dose 100 mg/kg, route oral; conditions: in vivo
Outline: as §1

Mus musculus [10] = assay: Toxicity in carrageenan treated Albino mouse stomach assessed as gastric ulcer at 10 mg/kg, po administered 1 hr before carrageenan challenge measured after 4 hrs by hematoxilen eosine staining; assay type: organism-based; parameters: dose 10 mg/kg, route oral; conditions: in vivo
Outline: as §1

Mus musculus [11] = assay: Toxicity in carrageenan treated Albino mouse liver assessed as cholestasis at 10 mg/kg, po administered 1 hr before carrageenan challenge measured after 4 hrs by hematoxilen eosine staining; assay type: organism-based; parameters: dose 10 mg/kg, route oral; conditions: in vivo
Outline: as §1

Mus musculus [12] = assay: Antiinflammatory activity in Albino mouse assessed as inhibition of carrageenan-induced foot paw edema at 10 mg/kg, po administered 1 hr before carrageenan challenge measured after 2 hrs; assay type: functional
Outline: as §2

Mus musculus [13] = assay: Antiinflammatory activity against carrageenan-induced inflammation in Albino mouse air ppouch model assessed as number of polymorphonuclear leukocytes infiltration at 10 mg/kg, po administered 1 hr before carrageenan challenge measured after 4 hrs by air pouch test; assay type: functional
Outline: as §3

SMILES: COc1ccc2cc([C@H](C)C(=O)O)ccc2c1 [NAPROXEN]
- inhibition in vivo at 30 mg/kg (Mus musculus [1]): 66.9%

SMILES: Cc1cccc(C(=O)c2ccc(OCCN3CCCCC3)c(C)c2)c1
- Activity (Mus musculus [2]): Non-toxic
- Activity (Mus musculus [3]): Non-toxic
- inhibition in vivo at 100 mg/kg (Mus musculus [4]): 15.4%
- Activity (Mus musculus [5]): 104.76 ×10⁵ /cm'3
- Activity (Mus musculus [6]): Non-toxic

SMILES: Cc1cc(C(=O)c2cccc(Cl)c2)ccc1OCCN1CCCCC1
- Activity (Mus musculus [3]): Non-toxic
- inhibition in vivo at 100 mg/kg (Mus musculus [4]): 51.4%
- Activity (Mus musculus [5]): 56.26 ×10⁵ /cm'3
- Activity (Mus musculus [6]): Non-toxic
- Activity (Mus musculus [7]): Non-toxic

SMILES: Cc1cc(C(=O)c2ccc(Cl)cc2Cl)ccc1OCCN1CCCCC1
- Activity (Mus musculus [8]): Non-toxic
- Activity (Mus musculus [3]): Non-toxic
- inhibition in vivo at 100 mg/kg (Mus musculus [4]): 68.7%
- Activity (Mus musculus [5]): 30.15 ×10⁵ /cm'3
- Activity (Mus musculus [6]): Non-toxic
- Activity (Mus musculus [9]): Non-toxic
- Activity (Mus musculus [7]): Non-toxic

SMILES: Cc1cc(C(=O)c2ccc(F)cc2)ccc1OCCN1CCCCC1
- Activity (Mus musculus [8]): Non-toxic
- Activity (Mus musculus [2]): Non-toxic
- Activity (Mus musculus [3]): Non-toxic
- inhibition in vivo at 100 mg/kg (Mus musculus [4]): 60.6%
- Activity (Mus musculus [5]): 32.41 ×10⁵ /cm'3
- Activity (Mus musculus [6]): Non-toxic
- Activity (Mus musculus [9]): Non-toxic
- Activity (Mus musculus [7]): Non-toxic

SMILES: Cc1cc(C(=O)c2ccc(Br)cc2)ccc1OCCN1CCCCC1
- Activity (Mus musculus [8]): Non-toxic
- Activity (Mus musculus [2]): Non-toxic
- Activity (Mus musculus [3]): Non-toxic
- inhibition in vivo at 100 mg/kg (Mus musculus [4]): 67.5%
- Activity (Mus musculus [5]): 31.75 ×10⁵ /cm'3
- Activity (Mus musculus [6]): Non-toxic
- Activity (Mus musculus [9]): Non-toxic
- Activity (Mus musculus [7]): Non-toxic

SMILES: Cc1cc(C(=O)c2ccccc2)ccc1OCCN1CCCCC1
- inhibition in vivo at 100 mg/kg (Mus musculus [4]): 22.4%
- Activity (Mus musculus [5]): 95.25 ×10⁵ /cm'3
- Activity (Mus musculus [6]): Non-toxic
- Activity (Mus musculus [9]): Non-toxic

SMILES: Cc1cc(C(=O)c2ccccc2Br)ccc1OCCN1CCCCC1
- Activity (Mus musculus [8]): Non-toxic
- Activity (Mus musculus [2]): Non-toxic
- Activity (Mus musculus [3]): Non-toxic
- inhibition in vivo at 100 mg/kg (Mus musculus [4]): 51.4%
- Activity (Mus musculus [5]): 56.25 ×10⁵ /cm'3
- Activity (Mus musculus [6]): Non-toxic
- Activity (Mus musculus [9]): Non-toxic

SMILES: Cc1ccc(C(=O)c2ccc(OCCN3CCCCC3)c(C)c2)cc1
- Activity (Mus musculus [8]): Non-toxic
- Activity (Mus musculus [3]): Non-toxic
- inhibition (Mus musculus [4]): inactive
- Activity (Mus musculus [6]): Non-toxic
- Activity (Mus musculus [9]): Non-toxic
- Activity (Mus musculus [7]): Non-toxic

SMILES: COc1ccc2c(c1)c(CC(=O)O)c(C)n2C(=O)c1ccc(Cl)cc1 [INDOMETHACIN]
- Activity (Mus musculus [10]): Toxic
- Activity (Mus musculus [11]): Non-toxic
- inhibition in vivo at 10 mg/kg (Mus musculus [12]): 32.1%
- Activity (Mus musculus [13]): 68.81 ×10⁵ /cm'3

SMILES: CCCCC1C(=O)N(c2ccccc2)N(c2ccccc2)C1=O [PHENYLBUTAZONE]
- inhibition in vivo at 100 mg/kg (Mus musculus [4]): 53.3%
- Activity (Mus musculus [5]): 53.28 ×10⁵ /cm'3

SMILES: COc1ccc(C(=O)c2ccc(OCCN3CCCCC3)c(C)c2)cc1
- Activity (Mus musculus [8]): Non-toxic
- Activity (Mus musculus [3]): Non-toxic
- inhibition in vivo at 100 mg/kg (Mus musculus [4]): 51.4%
- Activity (Mus musculus [5]): 56.26 ×10⁵ /cm'3
- Activity (Mus musculus [6]): Non-toxic
- Activity (Mus musculus [9]): Non-toxic

SMILES: Cc1cc(C(=O)c2ccccc2C)ccc1OCCN1CCCCC1
- inhibition in vivo at 100 mg/kg (Mus musculus [4]): 35.6%
- Activity (Mus musculus [5]): 69.51 ×10⁵ /cm'3
- Activity (Mus musculus [6]): Non-toxic
- Activity (Mus musculus [9]): Non-toxic
- Activity (Mus musculus [7]): Non-toxic

Source: ChEMBL document CHEMBL1153368, “Benzophenone-N-ethyl piperidine ether analogues--synthesis and efficacy as anti-inflammatory agent” (Bioorg Med Chem Lett, 2009)
